{
  "source": "ChEMBL document CHEMBL3120104",
  "about": "“Discovery of the first C-nucleoside HCV polymerase inhibitor (GS-6620) with demonstrated antiviral response in HCV infected patients” (J Med Chem, 2014)",
  "data": [
    {"test_system": "not listed separately", "assay": "Metabolic stability in serum (unknown origin)", "assay_type": "ADME", "conditions": "not given", "values": [
      {"smiles": "CC[C@@H](C)OC(=O)[C@H](C)NP(=O)(OC[C@H]1O[C@@](C#N)(c2ccc3c(N)ncnn23)[C@](C)(O)[C@@H]1O)Oc1ccccc1", "note": "(some centres undefined)", "Stability": "Stable"}
    ]},
    {"test_system": "Hepatitis C virus", "assay": "Selectivity ratio of EC50 for HCV harboring NS5B RNA dependent RNA polymerase S282T mutant to EC50 for wild-type HCV", "assay_type": "functional, Hepacivirus hominis", "conditions": "not given", "values": [
      {"smiles": "C[C@@]1(O)[C@H](O)[C@@H](CO)O[C@H]1n1ccc2c(N)ncnc21", "note": "[BETA-2'-C-METHYL-7-DEAZA-ADENOSINE]", "Ratio EC50": ">95"}
    ]},
    {"test_system": "not listed separately", "assay": "Oral absorption in beagle dog at 5 mg/kg, po by LC/MS/MS analysis", "assay_type": "ADME, organism-based, Canis lupus familiaris", "parameters": "dose 5 mg/kg, route oral", "conditions": "in vivo", "outline": "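Naive male beagle dogs were dosed once, orally at 5 mg/kg in EtOH/PEG 400/50 mM citrate buffer pH 4 (5/40/55), or intravenously at 0.5 mg/kg for reference. Plasma was sampled over 24 h and processed by acetonitrile precipitation. Bioavailability %F = AUC_po × Dose_iv / (AUC_iv × Dose_po).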", "units": {"Fa": "%"}, "values": [
      {"smiles": "CC[C@@H](C)OC(=O)[C@H](C)NP(=O)(OC[C@H]1O[C@@](C#N)(c2ccc3c(N)ncnn23)[C@](C)(O)[C@@H]1O)Oc1ccccc1", "note": "(some centres undefined)", "Fa": 8.1}
    ]},
    {"test_system": "not listed separately", "assay": "AUC (0 to infinity) in jagular vein cannulated beagle dog at 0.5 mg/kg, iv by LC/MS/MS analysis", "assay_type": "ADME, organism-based, Canis lupus familiaris", "parameters": "time infinity, dose 0.5 mg/kg, route intravenous", "conditions": "plasma", "outline": "(§1)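 Naive male beagle dogs got a single intravenous infusion of 0.5 mg/kg in EtOH/PEG 400/water 5/20/75, adjusted to pH 4 with HCl. EDTA-K3 blood was collected over 24 h and plasma isolated. Plasma was precipitated with acetonitrile to a final 60%, filtered, dried, reconstituted in 20% acetonitrile and analysed.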", "units": {"AUC(0-inf)": "µM·h"}, "values": [
      {"smiles": "CC[C@@H](C)OC(=O)[C@H](C)NP(=O)(OC[C@H]1O[C@@](C#N)(c2ccc3c(N)ncnn23)[C@](C)(O)[C@@H]1O)Oc1ccccc1", "note": "(some centres undefined)", "AUC(0-inf)": 0.14}
    ]},
    {"test_system": "not listed separately", "assay": "AUC (0 to infinity) in portal vein cannulated beagle dog at 0.5 mg/kg, iv by LC/MS/MS analysis", "assay_type": "ADME, organism-based, Canis lupus familiaris", "parameters": "time infinity, dose 0.5 mg/kg, route intravenous", "conditions": "plasma", "outline": "as §1", "units": {"AUC(0-inf)": "µM·h"}, "values": [
      {"smiles": "CC[C@@H](C)OC(=O)[C@H](C)NP(=O)(OC[C@H]1O[C@@](C#N)(c2ccc3c(N)ncnn23)[C@](C)(O)[C@@H]1O)Oc1ccccc1", "note": "(some centres undefined)", "AUC(0-inf)": 0.46}
    ]},
    {"test_system": "Syrian golden hamster", "assay": "Cmax in golden syrian hamster assessed as liver triphosphate level at 5 mg/kg, po by LC/MS/MS analysis", "assay_type": "ADME, organism-based, Mesocricetus auratus", "parameters": "dose 5 mg/kg, route oral", "conditions": "in vivo", "outline": "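Groups of 12 Golden Syrian hamsters were dosed orally at 5 mg-equiv/kg. Vehicle was EtOH/PEG400/water buffered with 50 mM pH 4 citrate at 2.5 mg-equiv/mL. Liver was homogenized in four volumes of ice-cold 0.1% KOH/67 mM EDTA in 70% MeOH containing 0.25 μM Cl-ATP, then centrifuged, dried and reconstituted in 1 mM ammonium phosphate pH 7.0. Triphosphate was measured by LC/MS/MS, with endogenous ATP checked for sample stability.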", "units": {"Cmax": "nM"}, "values": [
      {"smiles": "CC[C@@H](C)OC(=O)[C@H](C)NP(=O)(OC[C@H]1O[C@@](C#N)(c2ccc3c(N)ncnn23)[C@](C)(O)[C@@H]1O)Oc1ccccc1", "note": "(some centres undefined)", "Cmax": 1870}
    ]},
    {"test_system": "not listed separately", "assay": "Metabolic stability in human liver S9 fraction assessed as extraction at 2 uM after 90 mins by LC/MS/MS analysis", "assay_type": "ADME, subcellular", "conditions": "read-out: Stability", "outline": "(§2)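 Compound at 2 μM was incubated with human intestinal or hepatic S9 fraction plus NADPH and UDPGA for 90 min at 37 °C. Time-point samples were quenched in aqueous acetonitrile/methanol with internal standard and analysed by LC/MS/MS. Half-life came from an exponential first-order fit, and hepatic extraction was predicted from half-life using the well-stirred model.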", "values": [
      {"smiles": "CC[C@@H](C)OC(=O)[C@H](C)NP(=O)(OC[C@H]1O[C@@](C#N)(c2ccc3c(N)ncnn23)[C@](C)(O)[C@@H]1O)Oc1ccccc1", "note": "(some centres undefined)", "hepatic extraction ratio at 1.5 h, 2 µM": 0.94}
    ]},
    {"test_system": "not listed separately", "assay": "Half life in human intestinal S9 fraction at 2 uM by LC/MS/MS analysis", "assay_type": "ADME, Intestine", "conditions": "not given", "outline": "as §2", "units": {"half-life at 2 µM": "h"}, "values": [
      {"smiles": "CC[C@@H](C)OC(=O)[C@H](C)NP(=O)(OC[C@H]1O[C@@](C#N)(c2ccc3c(N)ncnn23)[C@](C)(O)[C@@H]1O)Oc1ccccc1", "note": "(some centres undefined)", "half-life at 2 µM": 7.68}
    ]},
    {"test_system": "not listed separately", "assay": "Permeability across basolateral to apical side in human Caco2 cells at 10 uM after 1 to 2 hrs by LC/MS/MS analysis", "assay_type": "ADME, cell-based", "conditions": "Caco-2, read-out: permeability", "outline": "(§3)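 Caco-2 monolayers were grown at least 21 days, and membrane integrity was checked by TEER after buffer equilibration. Test compound was dosed at 10 μM on the apical or basolateral side, in duplicate wells. Receiver samples at 1 and 2 h were precipitated with acetonitrile plus internal standard and run by LC/MS/MS.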", "units": {"Papp B→A at 10 µM": "×10⁻⁶ cm/s"}, "values": [
      {"smiles": "CC[C@@H](C)OC(=O)[C@H](C)NP(=O)(OC[C@H]1O[C@@](C#N)(c2ccc3c(N)ncnn23)[C@](C)(O)[C@@H]1O)Oc1ccccc1", "note": "(some centres undefined)", "Papp B→A at 10 µM": 37.5}
    ]},
    {"test_system": "not listed separately", "assay": "Permeability across apical to basolateral side in human Caco2 cells at 10 uM after 1 to 2 hrs by LC/MS/MS analysis", "assay_type": "ADME, cell-based", "conditions": "Caco-2, read-out: permeability", "outline": "as §3", "units": {"Papp A→B at 10 µM": "×10⁻⁶ cm/s"}, "values": [
      {"smiles": "CC[C@@H](C)OC(=O)[C@H](C)NP(=O)(OC[C@H]1O[C@@](C#N)(c2ccc3c(N)ncnn23)[C@](C)(O)[C@@H]1O)Oc1ccccc1", "note": "(some centres undefined)", "Papp A→B at 10 µM": 0.75}
    ]},
    {"test_system": "not listed separately", "assay": "Aqueous solubility of the compound in phosphate buffer at pH 7 by reverse-phase UPLC-UV method", "assay_type": "physicochemical", "conditions": "not given", "outline": "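Excess solid was suspended in pH 7 phosphate buffer at ambient temperature, sonicated, then stirred for at least 2 h. After centrifugation, the supernatant was quantified by reverse-phase UPLC-UV.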", "units": {"solubility": "µg/mL"}, "values": [
      {"smiles": "CC[C@@H](C)OC(=O)[C@H](C)NP(=O)(OC[C@H]1O[C@@](C#N)(c2ccc3c(N)ncnn23)[C@](C)(O)[C@@H]1O)Oc1ccccc1", "note": "(some centres undefined)", "solubility": 151}
    ]},
    {"test_system": "not listed separately", "assay": "Lipophilicity, log D of the compound by HPLC/UV method", "assay_type": "physicochemical", "conditions": "not given", "outline": "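A 10 mM DMSO stock was diluted 1:100 into 1:1 acetonitrile/water, shaken 30 min, and analysed by HPLC/UV on a C18 column with 20 mM ammonium acetate/acetonitrile mobile phase.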", "values": [
      {"smiles": "CC[C@@H](C)OC(=O)[C@H](C)NP(=O)(OC[C@H]1O[C@@](C#N)(c2ccc3c(N)ncnn23)[C@](C)(O)[C@@H]1O)Oc1ccccc1", "note": "(some centres undefined)", "logD": 1.9}
    ]},
    {"test_system": "not listed separately", "assay": "Cytotoxicity against human HuH7 cells after 3 days by fluorescence assay", "assay_type": "cell-based", "conditions": "Huh-7 cells", "outline": "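Huh-7 HCV replicon cells were seeded at 2000 cells/well in medium without Geneticin. Compounds were added as ten-point 1:3 DMSO dilutions in quadruplicate (final DMSO 0.44%), with […] as the 100% cytotoxicity control. After 3 days at 37 °C, cells were washed and given 400 nM calcein AM for 30 min at RT, and fluorescence read at ex 490/em 520 nm. Signal was normalized to DMSO and puromycin wells, and CC50 taken from a four-parameter Hill fit.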", "units": {"CC50 at 72 h": "nM"}, "values": [
      {"smiles": "CC[C@@H](C)OC(=O)[C@H](C)NP(=O)(OC[C@H]1O[C@@](C#N)(c2ccc3c(N)ncnn23)[C@](C)(O)[C@@H]1O)Oc1ccccc1", "note": "(some centres undefined)", "CC50 at 72 h": "> 89000"}
    ]},
    {"test_system": "Hepatitis C virus", "assay": "Antiviral activity against HCV genotype 1b infected in human HuH7 cells assessed as inhibition of viral replication after 3 days by luminescence assay", "assay_type": "functional, organism-based, Hepacivirus hominis", "conditions": "Huh-7, 72 h", "outline": "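Multiplex replicon assay carrying a renilla luciferase reporter, with stable GT1b, 1a and 2a replicons and chimeric 2b, 3a, 4a, 5a and 6a replicons. 2000 replicon cells/well in medium without Geneticin. Ten-step 1:3 serial dilutions, four replicates, 0.44% DMSO final. Incubated 3 days at 37 °C, 5% CO₂. Luminescence normalised to DMSO wells and to protease-inhibitor (ITMN-191) wells. EC50 from a four-parameter Hill fit.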", "units": {"EC50": "nM"}, "values": [
      {"smiles": "CC[C@@H](C)OC(=O)[C@H](C)NP(=O)(OC[C@H]1O[C@@](C#N)(c2ccc3c(N)ncnn23)[C@](C)(O)[C@@H]1O)Oc1ccccc1", "note": "(some centres undefined)", "EC50": 980}
    ]}
  ]
}
